The source made the active and inactive calls. The calls are words filed in the database; no cut-off is given here.

The results in this text go back to ChEMBL document CHEMBL1152686, “Development and characterization of lysine based tripeptide analogues as inhibitors of Sir2 activity” (Bioorg Med Chem, 2009).

Test [1] is described as follows: Inhibition of His-tagged Plasmodium falciparum Sir2 expressed in Escherichia coli preincubated 5 min before substrate assay mixture addition by FRET assay. In a few lines:
(§1)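 Recombinant C-terminal His-tagged PfSir2 from E. coli BL21(DE3), Ni-NTA purified. Enzyme preincubated with inhibitor 5 min, then added to mix of 5 mM Tris-HCl pH 8.0, trichostatin A and trypsin with acetyl-lysine EDANS–DABCYL peptide. Deacetylation allows trypsin cleavage and a rise in fluorescence. Read at 37 °C on a spectrofluorimeter.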

A short description of test [2]: Noncompetitive inhibition of His-tagged Plasmodium falciparum Sir2 expressed in Escherichia coli measured by primary plot of enzyme kinetics in presence of saturating NAD+ levels by FRET assay. Summed up: (§2)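 His-tagged PfSir2 from E. coli, coupled FRET assay (acetyl-lysine EDANS–DABCYL peptide, trypsin cleavage after deacetylation), 37 °C. Initial velocities measured with one substrate varied, the other fixed at saturating level, at several fixed inhibitor levels. Parameters from non-linear regression. Lineweaver–Burk plots, plus secondary slope and intercept plots versus [I], fit linearly or by second-order polynomial. Two independently purified enzyme batches.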

The nature of test [3]: Noncompetitive inhibition of His-tagged Plasmodium falciparum Sir2 expressed in Escherichia coli measured by secondary plot of slope versus inhibitor concentration in presence of saturating NAD+ levels by FRET assay. Summed up:
as §2

Test [4] addresses T1, NAD-dependent protein deacetylase sirtuin-1 (Homo sapiens) (UniProt Q96EB6).
T1 sequence (whole entry): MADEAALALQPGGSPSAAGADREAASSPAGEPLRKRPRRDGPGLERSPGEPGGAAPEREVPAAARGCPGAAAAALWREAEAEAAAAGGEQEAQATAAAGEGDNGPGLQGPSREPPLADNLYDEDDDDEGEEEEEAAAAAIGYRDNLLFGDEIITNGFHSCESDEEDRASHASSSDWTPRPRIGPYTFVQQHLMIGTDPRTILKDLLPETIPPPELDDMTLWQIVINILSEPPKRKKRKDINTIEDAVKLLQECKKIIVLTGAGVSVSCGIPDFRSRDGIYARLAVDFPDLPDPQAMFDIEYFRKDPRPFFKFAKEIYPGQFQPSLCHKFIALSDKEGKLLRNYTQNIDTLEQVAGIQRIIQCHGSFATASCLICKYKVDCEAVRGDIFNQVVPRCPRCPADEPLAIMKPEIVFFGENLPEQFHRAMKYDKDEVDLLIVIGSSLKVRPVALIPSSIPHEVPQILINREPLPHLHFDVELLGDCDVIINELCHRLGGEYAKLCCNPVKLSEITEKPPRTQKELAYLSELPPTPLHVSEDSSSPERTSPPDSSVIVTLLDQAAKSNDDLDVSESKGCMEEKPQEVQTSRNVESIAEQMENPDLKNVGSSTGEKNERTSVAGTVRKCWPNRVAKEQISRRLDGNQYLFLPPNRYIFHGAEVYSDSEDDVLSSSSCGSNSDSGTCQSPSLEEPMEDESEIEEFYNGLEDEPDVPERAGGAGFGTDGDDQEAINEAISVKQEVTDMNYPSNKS
The test can be described thus: Inhibition of human Sirt1.

The subject of test [5] is Plasmodium falciparum. The test can be described thus: Antiplasmodial activity against Plasmodium falciparum 3D7 infected in human O+ erythrocytes assessed as inhibition of parasite growth in intraerythrocytic stage after 24 hrs by [3H]hypoxanthine incorporation assay. The format is functional, organism-based. Summed up:
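P. falciparum 3D7 grown in human O+ erythrocytes at 5% hematocrit, RPMI 1640 with 10% human serum. Compound in DMSO, twofold serial dilutions from 400 to 0.2 µM. Wells at 2% parasitemia and 2% hematocrit, 37 °C in candle jar. After 24 h, 1.0 µCi [3H]hypoxanthine added per well for another 12 h. Filter-harvested counts; IC50 by interpolation from log plot. Done twice in duplicate.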

Test [6] is described as follows: Competitive inhibition of His-tagged Plasmodium falciparum Sir2 expressed in Escherichia coli measured by secondary plot of slope versus inhibitor concentration in presence of saturating acetylated peptide levels by FRET assay. In a few lines:
as §2

A short description of test [7]: Noncompetitive inhibition of His-tagged Plasmodium falciparum Sir2 expressed in Escherichia coli measured by secondary plot of intercept versus inhibitor concentration in presence of saturating NAD+ levels by FRET assay. Summed up: as §2
The nature of test [8]: Competitive inhibition of His-tagged Plasmodium falciparum Sir2 expressed in Escherichia coli measured by primary plot of enzyme kinetics in presence of saturating acetylated peptide levels by FRET assay. Summed up: as §2
Test [9] concerns Plasmodium falciparum. The test is described as follows: Inhibition of His-tagged Plasmodium falciparum Sir2 expressed in Escherichia coli at t500 uM preincubated 5 min before substrate assay mixture addition by FRET assay. In a few lines:
as §1

The IC50 is the concentration at which inhibition is half-maximal. Broadly, the Ki is the dissociation constant of the complex between target and ligand, obtained from inhibition or displacement. With `COC(=O)[C@@H](NC(=O)[C@H](CCCCNC(=O)OCc1cn(C[C@H]2O[C@H](OC)[C@H](OC(C)=O)[C@@H](OC(C)=O)[C@@H]2OC(C)=O)nn1)NC(=O)[C@H](Cc1ccccc1)NC(=O)OC(C)(C)C)C(C)C`, the results for the IC50 (in [1]; with Plasmodium falciparum [5]) were 23 µM and 9.8 µM, respectively. Also, the inhibition constant (Ki) in test [2] came to 134 µM; in [3] it was 90 µM; in [6] it was 60 µM; in test [7] it was 119 µM; in test [8] it was 60 µM. For the same compound, the “inhibition (qualitative call)” value in [4] was “Active”.

With `COC(=O)[C@@H](NC(=O)[C@H](CCCCNC(=O)OCc1cn([C@@H]2O[C@H](COC(C)=O)[C@H](OC(C)=O)[C@H](OC(C)=O)[C@H]2OC(C)=O)nn1)NC(=O)[C@H](Cc1ccccc1)NC(=O)OC(C)(C)C)C(C)C`, the IC50 in test [1] worked out at 151 µM. The Ki was determined as 154 µM in [2]; 172 µM in test [3]; 80 µM in test [6]; 193 µM in test [7]; 85 µM in [8]. The “inhibition (qualitative call)” value in [4] was “Active”.

`COC(=O)[C@@H](NC(=O)[C@H](CCCCNC(=O)OCc1cn([C@@H]2O[C@H]([C@@H]3COC(C)(C)O3)[C@@H]3OC(C)(C)O[C@@H]32)nn1)NC(=O)[C@H](Cc1ccccc1)NC(=O)OC(C)(C)C)C(C)C`: the IC50 in test [1] amounted to 34 µM. Besides, the inhibition constant (Ki) is 122 µM in test [2]; 90 µM in test [3]; 62 µM in [6]; 125 µM in [7]; 58 µM in test [8]. Moreover, the “inhibition (qualitative call)” value in test [4] was “Active”.

On to `C#CCOC(=O)NCCCC[C@H](NC(=O)OC(C)(C)C)C(=O)N[C@H](C(=O)OC)C(C)C`, for which the inhibition entry in the test on Plasmodium falciparum [9] is “inactive”.

On to `CC(=O)O[C@H]1C[C@H](n2cc(C)c(=O)[nH]c2=O)O[C@@H]1Cn1cc(COC(=O)NCCCC[C@H](NC(=O)OC(C)(C)C)C(=O)OCc2ccccc2)nn1`, for which, in the test with Plasmodium falciparum [9], the inhibition result was “inactive”.

With `C#CCOC(=O)NCCCC[C@H](NC(=O)OC(C)(C)C)C(=O)O`, the inhibition result in the test with Plasmodium falciparum [9] was “inactive”.

For `COC(=O)[C@@H](NC(=O)[C@H](CCCCNC(=O)OCc1cn(C[C@H]2O[C@@H](n3cc(C)c(=O)[nH]c3=O)C[C@@H]2OC(C)=O)nn1)NC(=O)[C@H](Cc1ccccc1)NC(=O)OC(C)(C)C)C(C)C`, in test [1], the half-maximal inhibitory concentration (IC50) stood at 33 µM. Further, the Ki came out at 124 µM in test [2]; 115 µM in test [3]; 64 µM in test [6]; 113 µM in test [7]; 60 µM in [8]. Further, the “inhibition (qualitative call)” value in test [4] was “Active”.
